Source: ChEMBL document CHEMBL1148504, “Substituent effects of N-(1,3-diphenyl-1H-pyrazol-5-yl)benzamides on positive allosteric modulation of the metabotropic glutamate-5 receptor in rat cortical astrocytes” (J Med Chem, 2006)
The source made the active and inactive calls. The rule behind the calls is not given here.

Legend:
[1] = molecular target: T1, Metabotropic glutamate receptor 5 (Rattus norvegicus, UniProt P31424); test: Displacement of [3H]methoxyPEPy from rat mGluR5 expressed in HEK293 cells; format: cell-based
How it was run: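 Membranes from stable HEK cells expressing rat mGluR5a, resuspended in 50 mM Tris HCl/0.9% saline, pH 7.4. Final: 2 nM [3H]methoxyPEPy, 0.1 mg protein/mL, 0.13% DMSO, triplicate; 60 min at room temperature with shaking. Filtration onto GF/B filters, scintillation counting. Nonspecific binding with 5 µM MPEP. Ki derived from IC50 by nonlinear fit; mean ± SEM of three experiments.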

[2] = molecular target: T1, Metabotropic glutamate receptor 5; test: (§1) Activity at mGluR5 assessed as potentiation of glutamate-induced calcium flux in rat astrocytes; format: functional, cell-based
How it was run: (§2)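 Cortical astrocytes from 2-4-day-old Sprague Dawley rats, grown 1 week in DMEM/10% FBS/2 mM glutamine/20 mM HEPES at 37 °C, 5% CO2, then plated on poly-D-lysine. Dye-loaded 1 h at 37 °C; HBSS with 20 mM HEPES, 2.5 mM probenecid, pH 7.4.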

[3] = molecular target: Metabotropic glutamate receptor 5 (Rattus norvegicus) (UniProt P31424); test: as §1; format: functional, cell-based; how it was run: as §2
Metabotropic glutamate receptor 5 (Rattus norvegicus), sequence (P31424 21-1203 limits assumed): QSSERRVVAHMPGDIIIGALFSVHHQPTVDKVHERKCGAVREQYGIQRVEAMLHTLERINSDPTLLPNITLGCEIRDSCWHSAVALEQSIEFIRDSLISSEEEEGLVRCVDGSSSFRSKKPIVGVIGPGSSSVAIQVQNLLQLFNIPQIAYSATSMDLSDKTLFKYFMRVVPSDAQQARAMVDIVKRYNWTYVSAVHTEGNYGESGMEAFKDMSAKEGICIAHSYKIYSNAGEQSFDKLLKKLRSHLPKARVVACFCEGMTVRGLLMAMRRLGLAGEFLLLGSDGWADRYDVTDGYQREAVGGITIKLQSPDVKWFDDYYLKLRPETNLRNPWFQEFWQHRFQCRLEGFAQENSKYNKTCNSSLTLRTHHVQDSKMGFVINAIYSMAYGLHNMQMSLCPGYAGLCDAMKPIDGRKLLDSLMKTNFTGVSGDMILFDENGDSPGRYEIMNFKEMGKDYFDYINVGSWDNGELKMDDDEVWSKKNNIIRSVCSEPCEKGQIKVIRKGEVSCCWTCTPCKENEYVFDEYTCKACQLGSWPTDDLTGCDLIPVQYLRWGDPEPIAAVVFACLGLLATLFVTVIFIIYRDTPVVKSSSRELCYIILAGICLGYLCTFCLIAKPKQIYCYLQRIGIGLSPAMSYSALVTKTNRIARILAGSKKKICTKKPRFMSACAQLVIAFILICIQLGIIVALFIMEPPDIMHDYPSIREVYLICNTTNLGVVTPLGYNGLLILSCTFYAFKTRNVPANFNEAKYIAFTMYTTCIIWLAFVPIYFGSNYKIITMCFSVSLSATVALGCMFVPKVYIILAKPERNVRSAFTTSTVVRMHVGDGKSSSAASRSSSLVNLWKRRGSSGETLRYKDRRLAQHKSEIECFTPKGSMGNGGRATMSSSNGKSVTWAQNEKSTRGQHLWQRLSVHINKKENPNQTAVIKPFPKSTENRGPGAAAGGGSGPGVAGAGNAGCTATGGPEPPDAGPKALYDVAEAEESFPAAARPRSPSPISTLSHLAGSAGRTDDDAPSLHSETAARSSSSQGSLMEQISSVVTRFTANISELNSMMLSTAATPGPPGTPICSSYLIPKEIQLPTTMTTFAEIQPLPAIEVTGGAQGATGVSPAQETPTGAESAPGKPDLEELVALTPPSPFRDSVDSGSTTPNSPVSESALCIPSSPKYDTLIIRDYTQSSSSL

T1 sequence (P31424 whole entry): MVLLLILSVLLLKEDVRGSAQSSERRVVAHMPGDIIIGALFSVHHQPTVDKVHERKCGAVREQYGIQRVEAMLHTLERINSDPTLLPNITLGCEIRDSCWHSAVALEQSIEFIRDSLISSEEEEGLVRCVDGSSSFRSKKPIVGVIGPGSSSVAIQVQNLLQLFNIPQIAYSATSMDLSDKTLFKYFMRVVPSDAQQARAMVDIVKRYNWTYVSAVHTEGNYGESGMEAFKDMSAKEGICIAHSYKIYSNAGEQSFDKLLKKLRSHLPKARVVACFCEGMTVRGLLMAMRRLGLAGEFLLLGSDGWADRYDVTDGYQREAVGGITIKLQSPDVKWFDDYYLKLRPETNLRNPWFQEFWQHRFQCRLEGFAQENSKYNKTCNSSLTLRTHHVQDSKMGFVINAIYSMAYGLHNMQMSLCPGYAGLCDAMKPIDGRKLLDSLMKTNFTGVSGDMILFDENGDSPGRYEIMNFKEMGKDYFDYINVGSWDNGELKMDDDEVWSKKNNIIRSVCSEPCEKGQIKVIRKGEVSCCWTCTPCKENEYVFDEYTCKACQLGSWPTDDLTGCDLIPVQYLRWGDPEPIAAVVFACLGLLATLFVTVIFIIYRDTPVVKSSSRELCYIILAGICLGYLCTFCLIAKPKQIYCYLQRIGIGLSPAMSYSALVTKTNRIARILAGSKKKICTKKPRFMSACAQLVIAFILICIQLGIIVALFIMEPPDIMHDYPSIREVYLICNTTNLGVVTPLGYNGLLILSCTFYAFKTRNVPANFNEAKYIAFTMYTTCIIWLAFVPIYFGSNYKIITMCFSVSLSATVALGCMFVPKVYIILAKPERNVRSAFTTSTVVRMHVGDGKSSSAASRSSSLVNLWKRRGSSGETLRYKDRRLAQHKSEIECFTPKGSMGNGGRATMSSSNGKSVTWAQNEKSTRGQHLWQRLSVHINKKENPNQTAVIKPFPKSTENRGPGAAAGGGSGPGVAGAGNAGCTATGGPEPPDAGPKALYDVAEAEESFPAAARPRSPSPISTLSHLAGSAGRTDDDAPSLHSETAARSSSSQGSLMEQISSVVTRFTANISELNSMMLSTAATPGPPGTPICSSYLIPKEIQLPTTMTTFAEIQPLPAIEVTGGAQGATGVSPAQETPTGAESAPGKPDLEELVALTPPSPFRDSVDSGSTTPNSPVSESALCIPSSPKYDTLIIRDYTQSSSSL

Row | Ki [1] [nM] | EC50 [2] [nM] | Activity ([3]; filed as antagonist) | Activity [3] | SMILES
1 | 3480 | 280 |  |  | Cc1ccc(C(=O)Nc2cc(-c3ccccc3)nn2-c2ccccc2)cn1
2 | > 10000 | > 10000 |  |  | O=C(Nc1cn(-c2ccccc2)nc1-c1ccccc1)c1ccc([N+](=O)[O-])cc1
3 | 3920 |  | Antagonist |  | O=C(Nc1c(-c2ccccc2)nc2ccccn12)c1ccccc1
4 | 230 | 50 |  |  | N#Cc1cccc(C(=O)Nc2cc(-c3ccccc3)nn2-c2ccccc2Br)c1
5 | > 10000 |  |  | inactive | NC(=O)c1ccc(C(=O)Nc2cc(-c3ccccc3)nn2-c2ccccc2)cc1
6 | 1200 |  | Antagonist |  | N#Cc1cccc(C(=O)Nc2c(-c3ccccc3)cnn2-c2ccccc2)c1
7 | 265 | 18 |  |  | O=C(Nc1cc(-c2ccccc2)nn1-c1ccccc1)c1ccc(OC(F)(F)F)cc1
8 | 420 | 54 |  |  | COc1ccc(C(=O)Nc2cc(-c3ccccc3)nn2-c2ccccc2)cc1
9 | > 10000 | 350 |  |  | O=C(CC1CCCC1)Nc1cc(-c2ccccc2)nn1-c1ccccc1
10 | 2220 | 39 |  |  | O=C(Nc1cc(-c2ccccc2)nn1-c1ccccc1)c1cccc([N+](=O)[O-])c1
11 | 1290 | 102 |  |  | COc1cccc(C(=O)Nc2cc(-c3ccccc3)nn2-c2ccccc2)c1
12 | > 10000 |  |  | inactive | O=C(Nc1cc(-c2ccccc2)nn1-c1ccccn1)c1ccccc1
13 | 430 | 20 |  |  | Cc1ccc(C(=O)Nc2cc(-c3ccccc3)nn2-c2ccccc2)cc1C
14 | 11600 | 3410 |  |  | O=C(Nc1cc(-c2ccccc2)nn1-c1ccccc1)C1CCCC1
15 | 4180 | 203 |  |  | O=C(Nc1cc(-c2ccccc2)nn1-c1ccccc1)c1ccccc1
16 | > 10000 | 2290 |  |  | O=C(Nc1cc(-c2ccccc2Cl)nn1-c1ccccc1)c1ccccc1
17 | 2700 | 104 |  |  | O=C(Nc1cc(-c2ccccc2)nn1-c1ccccc1F)c1ccccc1
18 | 160 | 9.6 |  |  | O=C(Nc1cc(-c2ccccc2)nn1-c1ccccc1F)c1ccc([N+](=O)[O-])cc1
19 | 1810 | 560 |  |  | O=C(/C=C/c1ccc([N+](=O)[O-])cc1)Nc1cc(-c2ccccc2)nn1-c1ccccc1
20 | 3200 | 600 |  |  | COc1cccc(-c2cc(NC(=O)c3ccccc3)n(-c3ccccc3)n2)c1
21 | 500 | 62 |  |  | O=C(Nc1cc(-c2ccccc2)nn1-c1ccccc1Cl)c1ccccc1
22 | > 10000 | > 10000 |  |  | O=C(Nc1cc(-c2ccccc2)nn1-c1ccccc1)c1ccccc1[N+](=O)[O-]
23 | 1990 |  | Antagonist |  | N#Cc1cccc(C(=O)Nc2c(-c3ccccc3)nc3ccccn23)c1
24 | 990 | 38 |  |  | O=C(Nc1cc(-c2ccccc2)nn1-c1ccccc1)c1ccc(C(F)(F)F)cc1
25 | > 10000 | 117 |  |  | N#Cc1cccc(-n2nc(-c3ccccc3)cc2NC(=O)c2ccccc2)c1
26 | 230 | 68 |  |  | O=C(Nc1cc(-c2ccccc2)nn1-c1ccccc1Br)c1cccc([N+](=O)[O-])c1

Row | Ki [1] [nM] | EC50 [2] [nM] | Activity ([3]; filed as antagonist) | Activity [3] | SMILES
27 | 1650 | 228 |  |  | O=C(Nc1cc(-c2ccccc2)nn1-c1ccccc1)c1cccc(C(F)(F)F)c1
28 | > 10000 | > 10000 |  |  | O=C(Nc1cn(-c2ccccc2)nc1-c1ccccc1)c1ccccc1
29 | > 10000 | 400 |  |  | O=C(Nc1cc(-c2ccccc2)nn1-c1cccc(Br)c1)c1ccccc1
30 | 3050 | 340 |  |  | N#Cc1ccc(C(=O)N(C(=O)c2ccc(C#N)cc2)c2cc(-c3ccccc3)nn2-c2ccccc2)cc1
31 | > 10000 |  |  | inactive | O=C(O)c1ccc(C(=O)Nc2cc(-c3ccccc3)nn2-c2ccccc2)cc1
32 | 110 | 40 |  |  | O=C(Nc1cc(-c2ccccc2)nn1-c1ccccc1Cl)c1ccc([N+](=O)[O-])cc1
33 | 1560 | 75 |  |  | N#Cc1ccc(C(=O)Nc2cc(-c3ccccc3)nn2-c2ccccc2)cc1
34 | 10100 | > 10000 |  |  | O=C(Nc1cc(-c2ccccc2)nn1-c1ccccc1)C1CCCCC1
35 | > 10000 | > 10000 |  |  | N#Cc1cccc(C(=O)Nc2cn(-c3ccccc3)nc2-c2ccccc2)c1
36 | 5230 | 43 |  |  | N#Cc1ccc(C(=O)/N=c2\cc(-c3ccccc3)n(C(=O)c3ccc(C#N)cc3)n2-c2ccccc2)cc1
37 | 160 | 13 |  |  | O=C(Nc1cc(-c2ccccc2)nn1-c1ccccc1)c1ccc(Cl)c(Cl)c1
38 | > 10000 | > 10000 |  |  | O=C(Nc1c(-c2ccccc2)cnn1-c1ccccc1)c1ccc([N+](=O)[O-])cc1
39 | 120 | 61 |  |  | O=C(Nc1cc(-c2ccccc2)nn1-c1ccccc1Br)c1ccc([N+](=O)[O-])cc1
40 | > 10000 | 3530 |  |  | COc1ccc(C(=O)Nc2cc(-c3ccccc3)nn2-c2ccccc2)cc1OC
41 | 2600 | 200 |  |  | O=C(Nc1cc(-c2ccccc2)nn1-c1ccccc1Br)c1ccccc1
42 | 5880 | 2600 |  |  | c1ccc(-c2cn(-c3cc(-c4ccccc4)nn3-c3ccccc3)nn2)cc1
43 |  | 65 |  |  | O=C(Nc1cc(-c2ccccc2)nn1-c1ccccc1)c1cc([N+](=O)[O-])cc([N+](=O)[O-])c1
44 | 780 | 64 |  |  | Cc1ccc(C(=O)Nc2cc(-c3ccccc3)nn2-c2ccccc2)cc1
45 | > 10000 | 2500 |  |  | O=C(Nc1cc(-c2ccccc2)nn1-c1ccccc1)c1ccncc1
46 | 1170 |  | Antagonist |  | O=C(Nc1c(-c2ccccc2)cnn1-c1ccccc1)c1ccccc1
47 |  | 170 |  |  | O=C(c1ccc(F)cc1)N1CCC[C@H](c2nc(-c3ccc(F)cc3)no2)C1
48 | 250 | 10.7 |  |  | O=C(Nc1cc(-c2ccccc2)nn1-c1ccccc1)c1ccc([N+](=O)[O-])cc1
49 | 4470 | 3300 |  |  | O=C(Nc1cc(-c2ccccc2)nn1-c1ccccc1)C1=CCCCC1
50 | 2100 | 570 |  |  | COc1cccc(-n2nc(-c3ccccc3)cc2NC(=O)c2ccccc2)c1
51 | > 10000 | 2040 |  |  | COc1cc(OC)cc(C(=O)Nc2cc(-c3ccccc3)nn2-c2ccccc2)c1
